Compound activity as filed in PubChem BioAssay.
FGF22 binding – FGF22 (human) thermal shift binding. Q9HCT0. hit rate 1.5% among 340,000. activity (Tm shift, normalised), % at 9.99 µM. recombinant FGF22 thermal shift, SYPRO orange fluorescence; percent of sucrose octasulfate shift, DMSO zero;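 active = mean Tm shift, scaled 0 neutral to 100 positive control, at about 1.3% or above, every replicate too, limit read from the data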
SIRT5 block – inhibitors of human sirtuin-5 desuccinylase; Q9NXA8; Purified SirT5, succinyl-peptide AMC, trypsin-coupled fluorescence; AID 652115; hit rate 1.1% among 330,000; inhibition, % at 15 µM; in the data active = inhibition above about 15%
Target sequence (Q9NXA8 whole entry, looked up): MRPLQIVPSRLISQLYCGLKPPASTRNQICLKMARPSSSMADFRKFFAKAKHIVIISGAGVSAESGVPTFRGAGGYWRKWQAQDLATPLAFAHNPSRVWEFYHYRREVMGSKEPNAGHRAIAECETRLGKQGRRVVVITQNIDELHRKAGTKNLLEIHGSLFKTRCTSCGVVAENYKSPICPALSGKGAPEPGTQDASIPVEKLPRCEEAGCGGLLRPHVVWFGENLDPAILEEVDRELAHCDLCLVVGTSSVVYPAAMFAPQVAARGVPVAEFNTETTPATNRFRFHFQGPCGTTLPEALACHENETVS
Casp6 inh – inhibitors of human caspase-6 | hit rate 0.53% among 350,000 | P55212 | inhibition, % at 12.5 µM | purified caspase-6, Z-VEID-R110 cleavage fluorescence;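 active = mean inhibition across replicates at least about 35%, with every replicate also reaching that limit, limit read from the data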;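 note: 0% = median of neutral control wells and 100% = no fluorescence left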
NSD2 inh – NSD2 (human) methyltransferase inhibition. NSD2 peptide methylation, AlphaScreen, 120 min. O96028. inhibition, % at 12.5 µM. hit rate 0.54% among 310,000. AID 743445; in the data active = inhibition above about 50%
UCH37 DUB inh – human UCH37 deubiquitinating enzyme inhibition | Q9Y5K5 | purified proteasome/UCH37, Ub-AMC cleavage fluorescence | inhibition, % (test concentration not listed) | hit rate 0.33% among 330,000 | AID 588478;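 active = mean inhibition over replicate wells above about 20%, limit read from the data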;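 note: 0% = compound-free wells with enzyme and 100% = wells lacking proteasome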
Target sequence (Q9Y5K5 whole entry, looked up): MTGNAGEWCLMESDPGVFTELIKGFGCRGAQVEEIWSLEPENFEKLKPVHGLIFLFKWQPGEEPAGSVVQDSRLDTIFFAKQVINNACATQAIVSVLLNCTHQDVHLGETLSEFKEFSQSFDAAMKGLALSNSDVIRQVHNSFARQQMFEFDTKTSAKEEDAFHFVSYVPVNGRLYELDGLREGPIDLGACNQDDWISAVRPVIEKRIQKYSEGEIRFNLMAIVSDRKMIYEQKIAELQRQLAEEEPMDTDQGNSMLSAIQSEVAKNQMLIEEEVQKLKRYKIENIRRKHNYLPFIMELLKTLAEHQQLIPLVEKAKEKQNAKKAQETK
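system = Proteasome-associated human UCH37 deubiquitinase | amount = 0.15 nM proteasome as dispensed | medium = pH 7.4 Tris-HCl (50 mM) with ovalbumin, ATP-MgCl2, DTT | incubation = 30 min preincubation with enzyme, 25 min cleavage at room temperature | detection = AMC fluorescence 355/460 nm | read-out basis = percent inhibition | controls = no-proteasome and no-compound wells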
Active calls of the source: *; · = not tested or not shown. In the library only some 2.6% were active in any assay of this set; here they are far more common.

SMILES | FGF22 binding | SIRT5 block | Casp6 inh | NSD2 inh | UCH37 DUB inh
O=C(Nc1ccc2c(c1)OCCO2)c1oc2ccccc2c1NC(=O)C1CC1 | 43.3* | 0.8 | 0.3 | -4.6 | -4.8
C[C@H](CO)N1C[C@H](C)[C@@H](CN(C)C(=O)Cc2ccccc2)Oc2cc(C#CC3CCCC3)ccc2S1(=O)=O | -0.1 | 15.2* | · | · | ·
COc1ccc(C(=O)NN=C(C)CC(=O)Nc2ccc3c(c2)OCO3)cc1 | · | · | · | · | -0.3
CCOC(=O)c1cc(C(C)C)sc1NC(=O)COC(=O)CCS(=O)(=O)c1ccccc1 | 0.1 | 33.5* | -7.6 | -2.0 | 0.9
O=c1c2ccccc2ncn1Cc1cccc2ccccc12 | 43.2* | -1.8 | 3.9 | -0.7 | 2.0
Cc1nn(C)c(C(=O)NNC(=S)NC2CCCCC2)c1Br | 43.0* | -3.6 | 6.2 | -30.6 | 1.5
CN1C(=O)c2cc(NC(=O)c3cccc(F)c3)ccc2OC[C@H]2O[C@@H](CC(=O)NCc3ccccc3Cl)CC[C@H]21 | 1.6* | 6.6 | 0.5 | · | ·
COc1ccccc1CNC(=O)C[C@@H]1C[C@H]2c3cc(NC(=O)c4cccnc4)ccc3O[C@H]2[C@@H](CO)O1 | 0.2 | 1.5 | -0.5 | · | ·
COc1cccc(/C=C/C(=O)OCC(=O)NC2CCCCCCC2)c1 | 25.5* | · | 1.5 | · | -13.6
COc1cc(CC(=O)OCn2nnc3ccccc3c2=O)cc(OC)c1OC | 43.9* | -2.9 | 0.5 | -4.9 | -0.1
CC(C)COC(=O)N(C)C[C@H]1OCc2ccccc2-c2ccccc2C(=O)N([C@@H](C)CO)C[C@@H]1C | -0.1 | 0.7 | 0.5 | · | ·
Cc1ccc(S(=O)(=O)N2[C@@H](c3ccc(C(C)(C)C)cc3)C(C(=O)O)=CC[C@H]2c2ccc(C(C)C)cc2)cc1 | -0.2 | 28.1* | 33.2 | · | 11.2
COc1cccc(C=NNC(=O)CCc2c(C)n[nH]c2C)c1 | · | · | · | · | 28.7*
COCC(=O)Nc1ccc2c(c1)OC[C@@H](C)N(C(=O)NC(C)C)C[C@@H](C)[C@H](OC)CN(C)C2=O | 0.3 | -1.9 | 3.4 | · | ·
O=C(NC1CC1)c1c(O)c2ccccc2[nH]c1=O | -0.2 | 1.4 | 44.9* | 0.3 | 1.5
CCn1cc(CN2CCN(Cc3cccc(OC)c3)C(CCO)C2)c(C)n1 (configuration not stated) | 43.0* | -0.4 | -1.8 | 1.0 | 0.3
O=C(O)c1cccc(-n2cccc2/C=C/[N+](=O)[O-])c1 | · | 15.3* | 65.2* | · | 2.7
O=C(Cn1cc(Br)ccc1=O)Nc1ccc2c(c1)OCO2 | 0.3 | 4.9 | 0.3 | -0.9 | 0.4
Cc1ccc([C@@H]2CC=C(C(=O)O)[C@H](c3ccc(C(C)(C)C)cc3)N2S(=O)(=O)c2ccc(C)cc2)cc1 | -0.2 | 7.2 | 46.1* | · | 8.3
OC[C@H]1[C@@H](c2ccc(C#Cc3ccccc3)cc2)[C@@H]2CN(Cc3cncnc3)CCCCN12 | 0.5 | -2.3 | 4.2 | · | ·
Cc1ccc(C(=O)O)cc1-c1ccc(C=C2C(=O)c3ccccc3C2=O)o1 | 0.2 | 7.5 | 36.8* | 54.5* | ·
O=C(O)CNC(=O)c1ccccc1Br | 43.0* | 6.8 | 1.6 | -2.2 | -0.5
C[C@H](CO)N1C[C@H](C)[C@@H](CN(C)C)Oc2cc(C#C[C@@H](C)O)ccc2S1(=O)=O | 0.0 | 0.4 | 4.2 | · | ·
COc1ccc(S(=O)(=O)Nc2ccc3c(c2)C(=O)N([C@H](C)CO)C[C@H](C)[C@@H](CN(C)Cc2ccc(Oc4ccccc4)cc2)O3)cc1 | -0.4 | 21.7* | -1.3 | · | ·
C[C@@H]1CCCCO[C@H](CN(C)C(=O)c2ccncc2)[C@@H](C)CN([C@H](C)CO)C(=O)c2cc(NC(=O)c3ccncc3)ccc2O1 | -0.1 | 0.7 | 3.0 | · | ·
SMILES | FGF22 binding | SIRT5 block | Casp6 inh | NSD2 inh | UCH37 DUB inh
CCCN1C(=O)/C(=C\C=C2/Sc3ccccc3N2CC)SC1=S | · | · | · | -1.2 | 1.3
CN(C)CCCNC(=O)[C@H]1[C@H](CO)[C@H]2Cn3c(cccc3=O)[C@H]2N1C(=O)Nc1ccccc1 | -0.1 | 1.4 | -1.6 | · | ·
COc1ccc(NC(=O)CSc2nnc(NC(=O)c3ccccc3C(=O)O)s2)cc1 | 43.5* | 3.1 | 0.1 | 1.4 | -0.8
C[C@H]1CN([C@@H](C)CO)S(=O)(=O)c2ccc(C#CCN(C)C)cc2O[C@@H]1CN(C)C(=O)CC1CC1 | -0.5 | 1.6 | 3.6 | · | ·
C[C@H](CO)N1C[C@H](C)[C@H](CN(C)C(=O)CN(C)C)Oc2ncc(/C=C/c3ccccc3)cc2C1=O | -0.2 | -16.9 | 1.1 | · | ·
CCOC(=O)C1=C(c2ccccc2)N=c2s/c(=C\c3ccc(O)cc3)c(=O)n2C1c1cccs1 (configuration not stated) | 0.4 | 0.0 | -4.0 | -2.3 | ·
COc1ccc(CNC(=O)C[C@@H]2CC[C@H]3[C@H](COc4ccc(NC(=O)C(C)C)cc4C(=O)N3C)O2)cc1 | -0.2 | -10.9 | -6.8 | · | ·
O=C(NCC1CCCO1)C(=O)N/N=C/c1ccccc1C(=O)O (configuration not stated) | 43.1* | 4.5 | -3.2 | -2.4 | ·
C[C@@H]1CCCCO[C@H](CN(C)S(=O)(=O)c2ccc(Cl)cc2)[C@H](C)CN([C@H](C)CO)C(=O)c2cc(NS(=O)(=O)c3ccc(Cl)cc3)ccc2O1 | 29.5* | · | · | · | ·
COc1ccc(C)cc1NC(=O)CNC(c1ccccc1)c1ccccc1 | -0.3 | -3.0 | 0.3 | 14.7 | 5.1
COc1ccc(S(=O)(=O)Nc2ccc3c(c2)C(=O)N([C@@H](C)CO)C[C@H](C)[C@H](CN(C)S(=O)(=O)c2ccc(Cl)cc2)O3)cc1 | -0.6 | · | · | · | ·
C[C@@H]1CCCCO[C@@H](CN(C)Cc2ccc(Cl)c(Cl)c2)[C@@H](C)CN([C@H](C)CO)C(=O)c2cc(NC(=O)CCCCCC(=O)Nc3ccccc3N)ccc2O1 | -0.5 | 23.6* | 0.6 | · | ·
CN(C)C(=O)c1cccc(-c2ccc(C3[C@H]4CNC[C@@H]3N4Cc3cc(-c4ccccc4)on3)cc2)c1 (some centres not stated) | · | -3.5 | -13.7 | · | ·
O=P(NC1CCCCC1)(c1ccccc1)c1ccccc1 | -0.3 | -1.5 | -0.2 | -1.3 | 2.3
Cc1ccc(S(=O)(=O)N(C)C[C@@H]2Oc3cc(C#Cc4ccccc4)ccc3S(=O)(=O)N([C@@H](C)CO)C[C@@H]2C)cc1 | 0.3 | 4.7 | 39.1* | · | ·
C[C@@H]1CN([C@@H](C)CO)C(=O)c2cc(NC(=O)Nc3ccccc3)ccc2O[C@@H](C)CCCCO[C@@H]1CN(C)Cc1ccccc1 | -0.3 | 7.5 | 1.9 | · | ·
O=C(NNC(=O)c1ccccc1Br)c1ccc2nc[nH]c2c1 | 0.0 | -1.7 | 47.0* | -4.2 | 0.4
c1ccc(COc2ccc(-c3cc4nc(NCc5ccc6c(c5)OCO6)ccn4n3)cc2)cc1 | 0.3 | · | -1.3 | 3.3 | ·
O=C(CCl)NNC(=O)c1c(O)c2ccccc2[nH]c1=O | -0.1 | 0.9 | -0.2 | 10.2 | 3.3
N#Cc1cc2nc(O)c(O)nc2cc1[N+](=O)[O-] | 0.2 | 3.5 | 8.3 | · | 8.1
CN1C(=O)c2cc(NC(=O)c3cccs3)ccc2OC[C@H]2O[C@H](CC(=O)N3CCCCC3)CC[C@H]21 | 0.0 | -3.1 | 0.5 | · | ·
O=C1CCC(=O)N1CCSC(=S)N1CCSCC1 | 0.0 | -0.5 | 0.4 | -1.7 | 4.0
CCN(Cc1ccccc1)C(=O)CSc1nc(C)cc(=O)[nH]1 | 42.0 | 22.4* | 1.5 | 12.4 | -1.5
Cc1ccc(S(=O)(=O)Nc2ccc3c(c2)C(=O)N([C@H](C)CO)C[C@H](C)[C@H](CN(C)S(=O)(=O)c2ccc(Cl)cc2)OCCCC[C@@H](C)O3)cc1 | -0.3 | · | · | · | ·
CCC(=O)Nc1ccc2c(c1)C(=O)N(C)C[C@@H](OC)[C@@H](C)CN(CCC(F)(F)F)[C@H](C)CO2 | 0.0 | 16.4* | -2.8 | · | ·
COc1ccc(C=NNC(=O)c2ccc3nc[nH]c3c2)cc1OC | · | · | · | · | 9.3
